# Measured values as given in ChEMBL document CHEMBL4190199, “Antimalarial Activities of Alkyl Cyclohexenone Derivatives Isolated from the Leaves of Poupartia borbonica” (J Nat Prod, 2017).
# Experiments:
# Plasmodium falciparum [1] = test: Antiplasmodial activity against asexual erythrocyte stage of chloroquine-resistant Plasmodium falciparum W2 infected in human red blood cells after 48 hrs by lactate dehydrogenase assay; type: functional, organism-based; conditions: W2, 48 h
# Outline: (§1)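 P. falciparum asexual blood stages in human A+ erythrocytes, RPMI 1640 with HEPES, NaHCO3, glutamine, glucose, hypoxanthine, gentamycin and 10% human A+ serum. Parasitemia 2%, hematocrit 1%. Eight 2-fold dilutions in triplicate, DMSO at most 1%. After 48 h, growth read by pLDH activity. Artemisinin positive control. IC50 read from graphs.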
# Plasmodium falciparum [2] = test: Antiplasmodial activity against asexual erythrocyte stage of chloroquine-sensitive Plasmodium falciparum 3D7 infected in human red blood cells after 48 hrs by lactate dehydrogenase assay; type: functional, organism-based; conditions: 3D7, 48 h; outline: as §1
# WI-38 = test: Cytotoxicity against human WI38 cells after 48 hrs by WST-1 assay; type: cell-based; conditions: WI-38, 48 h
# HeLa = test: Cytotoxicity against human HeLa cells after 48 hrs by WST-1 assay; type: functional, cell-based
# Outline: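 HeLa cells seeded at 6000 per well in medium containing test compounds and incubated 48 h. WST-1 then added for 30 min at 37 °C, absorbance read at 450 nm. Results expressed as percent of untreated control cells; IC50 taken from graphs.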
# Danio rerio [3] = organism: Danio rerio; test: Toxicity in 24 to 72 hrs post fertilized zebra fish embryo assessed as bradycardia at 2 to 2.5 ug/ml replaced once daily for 3 days; type: organism-based; conditions: zebrafish, in vivo
# Outline: (§2)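 Dechorionated zebrafish embryos, 25 per condition, duplicate geometric series. The first step spanned 10 to 0.001 µg/mL and the second was narrowed to 10 to 1 µg/mL. Compound was diluted from DMSO in fish medium, final DMSO at most 0.4%. Treatment was renewed daily for 3 days, with untreated and 0.4% DMSO controls. Embryos were observed daily until 72 hpf.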
# Danio rerio [4] = organism: Danio rerio; test: Toxicity in 72 hrs post fertilized zebra fish embryo assessed as cumulative mortality measured after third treatment dose replaced once daily for 3 days; type: organism-based; conditions: zebrafish, in vivo; outline: as §2
# Danio rerio [5] = organism: Danio rerio; test: Toxicity in 72 hrs post fertilized zebra fish embryo assessed as decrease in pericardial function measured after third treatment dose replaced once daily for 3 days; type: organism-based; conditions: zebrafish, in vivo; outline: as §2
# Danio rerio [6] = organism: Danio rerio; test: Toxicity in 24 to 72 hrs post fertilized zebra fish embryo assessed as death at 10 ug/ml measured within 1 day post dose; type: organism-based; conditions: zebrafish, in vivo; outline: as §2
# Danio rerio [7] = organism: Danio rerio; test: Toxicity in 24 to 72 hrs post fertilized zebra fish embryo assessed as embryo disintegration at 3 to 10 ug/ml replaced once daily for 3 days; type: organism-based; conditions: zebrafish, in vivo; outline: as §2
# [8] = Selectivity index, ratio of IC50 for human WI38 cells to IC50 for asexual erythrocyte stage of chloroquine-sensitive Plasmodium falciparum 3D7 infected in human red blood cells; type: toxicity, cell-based; conditions: read-out: Ratio IC50
# Danio rerio [9] = organism: Danio rerio; test: Toxicity in 48 hrs post fertilized zebra fish embryo assessed as cumulative mortality at 1 to 10 ug/ml replaced once daily for 3 days; type: organism-based; conditions: zebrafish, in vivo, 72 h; outline: as §2
# Mus musculus = test: Toxicity in Swiss mouse assessed as mortality at 15 mg/kg, ip qd measured on day 7; type: organism-based; conditions: in vivo
# Plasmodium berghei [10] = test: Antimalarial activity against Plasmodium berghei NK173 infected in Swiss mouse assessed as inhibition of parasitemia at 15 mg/kg, ip qd administered 4 hrs post infection for 3 days measured on day 5 by Giemsa staining based microscopy relative to control; type: functional
# Outline: (§3)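 Female Swiss mice (10 weeks, 25 ± 2 g), groups of five, infected ip with 2 × 10^7 P. berghei NK173 parasitized red cells. 15 mg/kg ip in 7% Tween 80/3% EtOH in sterile water, first dose 4 h post-infection (day 0), then once daily for 3 more days. Parasitemia read on Giemsa-stained tail-blood thin smears (≥500 erythrocytes). Inhibition calculated against vehicle controls at days 5 and 7.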
# Danio rerio [11] = organism: Danio rerio; test: Toxicity in 72 hrs post fertilized zebra fish embryo assessed as death measured after third treatment dose replaced once daily for 3 days; type: organism-based; conditions: zebrafish, in vivo; outline: as §2
# Plasmodium berghei [12] = test: Antimalarial activity against Plasmodium berghei NK173 infected in Swiss mouse assessed as inhibition of parasitemia at 15 mg/kg, ip qd administered 4 hrs post infection for 3 days measured on day 7 by Giemsa staining based microscopy relative to control; type: functional; outline: as §3
# [13] = Selectivity index, ratio of IC50 for human WI38 cells to IC50 for asexual erythrocyte stage of chloroquine-resistant Plasmodium falciparum W2 infected in human red blood cells; type: toxicity, cell-based; conditions: read-out: Ratio IC50
# Danio rerio [14] = organism: Danio rerio; test: Toxicity in 24 to 72 hrs post fertilized zebra fish embryo assessed as percentage of bradycardia developed embryos at 2 to 2.5 ug/ml replaced once daily for 3 days measured each day until 72 hrs post fertilization; type: organism-based; conditions: zebrafish, in vivo
# Outline: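 Dechorionated zebrafish embryos, 25 per condition, exposed from 24 hpf. Compound in DMSO diluted in zebrafish medium (final DMSO at most 0.4%). Treatment replaced once daily for 3 days, with a narrowed 10–1 µg/mL range run in duplicate. Embryos observed daily to 72 hpf for mortality, disintegration, bradycardia and morphology. Untreated and 0.4% DMSO groups of 25 served as controls.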
# Danio rerio [15] = organism: Danio rerio; test: Toxicity in 72 hrs post fertilized zebra fish embryo assessed as morphological changes at 1 ug/ml replaced once daily for 3 days; type: organism-based; conditions: zebrafish, in vivo; outline: as §2
# [16] = Hemolytic activity in human RBC at 10 ug/ml after 1 hr relative to control; type: ADME, cell-based, Erythrocyte; conditions: red blood cells, read-out: Activity
# Outline: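 Human A+ erythrocytes, 10% (v/v) in PBS, incubated in triplicate with compounds at final 10 µg/mL (DMSO <1%) for 1 h at room temperature with agitation. Mixtures centrifuged 5 min at 2000 rpm, supernatant absorbance read at 550 nm. 1% (v/v) Triton X-100 served as 100% lysis and PBS as 0% lysis.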
# Danio rerio [17] = organism: Danio rerio; test: Toxicity in 24 to 72 hrs post fertilized zebra fish embryo assessed as death at 3 to 10 ug/ml measured within 1 day post dose; type: organism-based; conditions: zebrafish, in vivo; outline: as §2
# Danio rerio [18] = organism: Danio rerio; test: Toxicity in 72 hrs post fertilized zebra fish embryo assessed as mortality at 1 ug/ml replaced once daily for 3 days; type: organism-based; conditions: zebrafish, in vivo; outline: as §2
# [19] = Toxicity in 48 hrs post fertilized zebra fish embryo assessed as embryo mortality at 2 ug/ml replaced once daily for 3 days; type: organism-based, Danio rerio; conditions: zebrafish, in vivo; read-out: Activity; outline: as §2
# Danio rerio [20] = organism: Danio rerio; test: Toxicity in 72 hrs post fertilized zebra fish embryo assessed as body axis deformation measured after third treatment dose replaced once daily for 3 days; type: organism-based; conditions: zebrafish, in vivo; outline: as §2
# Plasmodium falciparum [21] = test: Antiplasmodial activity against chloroquine-sensitive Plasmodium falciparum F32-Tanzania after 48 hrs by [3H]-hypoxanthine incorporation assay; type: functional, organism-based
SMILES,IC50 (Plasmodium falciparum [1]),IC50 (Plasmodium falciparum [2]),IC50 (WI-38),IC50 (HeLa),selectivity ratio [8],selectivity ratio [13],"hemolysis at 1 h, 10 ug/ml [16]",also measured
C[C@@H]1CC[C@H]2[C@@H](C)C(=O)O[C@@H]3O[C@@]4(C)CC[C@@H]1[C@]32OO4 [ARTEMISININ],0.01 to 0.035 µg/mL,4 to 14 nM,,,,,,
CC[C@@]1(O)C(=O)OCc2c1cc1n(c2=O)Cc2cc3ccccc3nc2-1 [CAMPTOTHECIN],,,0.03 to 0.086 µg/mL,0.08 to 0.23 µg/mL,,,,
CCCCCC/C=C\CCCCCCC[C@@H]1C[C@@]2(O)CC(=O)C=C[C@@]2(O)O1,0.21 to 0.55 µg/mL,340 to 900 nM,0.6 to 1.58 µg/mL,0.8 to 2.1 µg/mL,1.76,2.86,< 1%,"Activity (Danio rerio [3]): Toxic; Activity (Danio rerio [4]): Toxic; Activity (Danio rerio [5]): Toxic; Activity (Danio rerio [6]): Toxic; Activity (Danio rerio [7]): Toxic; Activity (Danio rerio [9]): Toxic; Activity (Mus musculus): Toxic; inhibition in vivo at 15 mg/kg (Plasmodium berghei [10]): 59.1%; Activity (Danio rerio [11]): Toxic; inhibition in vivo at 15 mg/kg (Plasmodium berghei [12]): 69.5%; Activity (Danio rerio [14]): 5%; Activity (Danio rerio [15]): Non-Toxic; Activity (Danio rerio [17]): Toxic; Activity (Danio rerio [18]): Non-Toxic; mortality at 72 h, 2 ug/ml [19]: 60%; Activity (Danio rerio [20]): Toxic"
CCCCCC/C=C\CCCCCCCC(=O)C[C@@]1(O)C=CC(=O)[C@@H](O)C1,0.48 to 1.27 µg/mL,430 to 1130 nM,1.01 to 2.66 µg/mL,1.31 to 3.45 µg/mL,2.34,2.1,< 1%,
CCCCCC/C=C\CCCCCCCC(O)C[C@]1(O)C=C[C@@H](O)[C@@H](O)C1 (stereo partly drawn),,,,,,,,IC50 (Plasmodium falciparum [21]): 86.4 µg/mL
O=c1c(O)c(-c2ccc(O)c(O)c2)oc2cc(O)cc(O)c12 [QUERCETIN],,17500 nM,,,,,,
CCCCCCCCCCCCCCC[C@@H]1C[C@@]2(O)CC(=O)C=C[C@@]2(O)O1,0.37 to 0.97 µg/mL,690 to 1810 nM,1.04 to 2.73 µg/mL,1.44 to 3.77 µg/mL,1.51,2.81,< 1%,
